The list is not random: actives were taken first. Their share in the collection is about 2.9%.
SENP7 block: blocks the human protease SENP7 | Q9BQF6 | recombinant SENP7, Z-RLRGG-aminoluciferin luminescence, 40 min | inhibition, % at 5 µM | actives 1.5% (n = 330,000);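 active = inhibition above about 50% at the single test dose, limit read from the data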;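 note: plate controls were DMSO with enzyme for no effect and no enzyme buffer wells for full effect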
SENP6 inh: SENP6 protease inhibition; actives 1.8% (n = 330,000); AID 2599; Q9GZR1; inhibition, % at 10 µM; Recombinant SENP6 catalytic domain, aminoluciferin luminescence;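 active = inhibition above about 50% at the single tested dose, limit read from the data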;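 note: plate controls were DMSO wells with enzyme for no effect and DMSO wells lacking enzyme for full effect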
Apaf-1 inh: inhibitors of human Apaf-1 apoptosome; reconstituted apoptosome caspase-3 activity, DEVD-Rh110 fluorescence; inhibition, % at 20 µM; actives 0.71% (n = 330,000); AID 489030; O14727; active = inhibition of at least 40% at 20 µM;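 note: plate controls were DMSO wells for no effect and DEVD-CHO caspase inhibitor wells for full effect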
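System: Apoptosome proteins | Medium: Hepes pH 7.5 with detergent and BSA | Also added: Cytochrome c trigger plus (Z-DEVD)2-Rh110 caspase-3 substrate | Incubation: 30 min compound preincubation, 50 min activation, room temperature | Detection: Rhodamine 110 fluorescence at Ex 480/Em 540 nm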
SENP8 block-1: blocks the human protease SENP8; purified SENP8, Z-RLRGG-aminoluciferin cleavage, luminescence; inhibition, % at 10 µM; actives 1.2% (n = 330,000); AID 2540; in the data active = inhibition above about 50%
Target sequence (Q96LD8 whole entry, looked up): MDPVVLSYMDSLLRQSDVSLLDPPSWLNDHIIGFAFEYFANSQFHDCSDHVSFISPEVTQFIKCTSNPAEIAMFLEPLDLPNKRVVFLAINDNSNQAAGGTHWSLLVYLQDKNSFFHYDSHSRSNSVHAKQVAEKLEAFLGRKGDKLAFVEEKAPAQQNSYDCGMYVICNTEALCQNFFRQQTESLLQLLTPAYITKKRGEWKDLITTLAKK
SENP8 block-2: SENP8 (human) protease inhibition. Q96LD8. recombinant SENP8, Nedd8 substrate fluorescence. inhibition, % at 20 µM. actives 0.64% (n = 360,000); in the data active = inhibition mostly above about 40%, no sharp cut-off; inactive = mostly below about 27%
SENP1 inh: inhibitors of human SENP1 SUMO protease catalytic domain; Q9P0U3; recombinant SENP1 catalytic domain, CyPet-SUMO1-YPet FRET cleavage; inhibition, % at 10 µM; actives 0.21% (n = 360,000); AID 624204;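 active = inhibition at least 30% at 10 µM, raw YFP signal under a set limit, fluorescence ratio 0.5 to 1.5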;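 note: 0% = enzyme with DMSO and 100% = no enzyme wells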
Target sequence (Q9P0U3 419-644 limits assumed): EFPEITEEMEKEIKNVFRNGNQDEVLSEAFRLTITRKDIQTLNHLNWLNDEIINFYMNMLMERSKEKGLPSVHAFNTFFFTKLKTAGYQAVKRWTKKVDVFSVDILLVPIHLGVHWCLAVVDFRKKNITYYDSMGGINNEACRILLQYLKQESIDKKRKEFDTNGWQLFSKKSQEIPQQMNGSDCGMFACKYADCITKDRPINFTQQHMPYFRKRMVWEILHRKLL
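System: Recombinant human SENP1 catalytic domain, His6-tagged | Incubation: Enzyme reaction for 50 min at room temperature, dark | Medium: Tris pH 8 with BME, BSA, NP40 and catalase | Also added: 25 nM SUMO1 FRET substrate | Compound: 10 µM single point, 0.5% DMSO | Measured by: FRET fluorescence in CFP and YFP emission channels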
SENP8 confirm: confirmation of human SENP8 protease inhibitors; actives 40% (n = 6,200); Recombinant SENP8, Z-RLRGG-aminoluciferin luminescence, 60 min; inhibition, % at 12.5 µM; shares compounds with SENP7 block;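 active = mean inhibition across replicates above about 50%, limit read from the data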
SENP6 conf: confirmation of human SENP6 protease inhibitors | shares compounds with SENP7 block | recombinant SENP6, Z-RLRGG-aminoluciferin luminescence | inhibition, % at 12.5 µM | actives 58% (n = 6,200) | AID 488915
SENP7 confirm: confirmation of human SENP7 protease inhibitors; recombinant SENP7, Z-RLRGG-aminoluciferin luminescence, 40 min; actives 69% (n = 6,200); inhibition, % at 12.5 µM; shares compounds with SENP7 block; AID 488917
Casp3 select: selectivity test for SENP inhibitors: human caspase-3 inhibition; actives 60% (n = 6,200); shares compounds with SENP7 block; inhibition, % at 12.5 µM; purified caspase-3, Z-DEVD-aminoluciferin luminescence, 60 min; AID 488918;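 active = mean inhibition above about 50%, limit read from the data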;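 note: plate controls were enzyme with DMSO for no effect and wells without caspase-3 for full effect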
Target sequence (P42574 28-227 limits assumed): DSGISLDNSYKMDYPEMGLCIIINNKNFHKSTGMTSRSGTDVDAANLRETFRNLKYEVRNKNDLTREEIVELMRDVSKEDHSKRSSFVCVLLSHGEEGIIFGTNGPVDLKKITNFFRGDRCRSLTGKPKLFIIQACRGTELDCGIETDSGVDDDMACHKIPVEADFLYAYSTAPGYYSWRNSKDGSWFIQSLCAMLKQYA
SENP luc ctr: interferes with luciferase luminescence in SENP counter-screen; shares compounds with SENP7 block; Pre-incubated SENP8/Z-RLRGG-aminoluciferin, luciferase luminescence interference; inhibition, % at 12.5 µM; actives 39% (n = 6,200);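 active = mean inhibition above about 50% when retested at one dose, limit read from the data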;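 note: plate controls were DMSO wells with completed reaction for no effect and substrate without enzyme for full effect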
* hit, by the source's call; i = inactive; . = no result shown.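 Rule for the calls, unless noted: active = mean inhibition above about 50% in the one-dose retest (limit read from the data); inactive = the rest.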

SMILES | SENP7 block | SENP6 inh | Apaf-1 inh | SENP8 block-1 | SENP8 block-2 | SENP1 inh | SENP8 confirm | SENP6 conf | SENP7 confirm | Casp3 select | SENP luc ctr
C[C@H](O)CNC(=O)c1[nH]cnc1C(=O)Nc1ccc(CNC(=O)OC(C)(C)C)cc1 | . | . | . | . | 9.6 | 4.3 | . | . | . | . | .
COc1cccc(/C=C2\SC(=S)N(CCCC(=O)N3CCCCC3CCO)C2=O)c1 (centres undefined) | -3.5 | 16.2 | 22.4 | 2.7 | 11.7 | 2.0 | . | . | . | . | .
O=C(COc1ccc2ccccc2c1)Nc1ccccc1C(=O)O | 7.3 | 55.1* | -5.5 | 34.3 | -5.7 | -0.1 | 54.3* | 50.8* | 27.3 | 49.8 | 23.4
NS(=O)(=O)c1ccc(CCNS(=O)(=O)c2ccc(Cl)s2)cc1 | -5.9 | 0.3 | -8.7 | 13.0 | 11.4 | -0.8 | . | . | . | . | .
O=[N+]([O-])c1cc([N+](=O)[O-])c(N2CCCCCC2)cc1NCCO | 12.1 | 1.9 | -14.5 | -1.3 | 31.8 | 2.5 | . | . | . | . | .
COc1ccc(NC(=O)c2noc3c2CCC3)cc1 | 81.1* | 22.4 | 2.2 | 71.5* | 18.3 | 1.0 | 10.9 | 77.2* | 93.3* | 90.1* | 79.1*
c1ccc(N=Nc2ccc3cccccc2-3)cc1 | 67.7* | 54.1* | 14.4 | 45.0 | 24.3 | 3.7 | 56.4* | 68.3* | 86.4* | 33.7 | 49.1
N=C1/C(=C/c2ccc(-c3cccc(C(=O)O)c3)o2)C(=O)N=C2SC=C(c3ccccc3)N12 | 10.7 | 65.4* | 35.9 | 46.1 | -29.9 | -23.3 | 26.5 | -1.3 | -8.4 | 3.4 | 3.5
O=C(O)c1ccc(N=NN2CCCCC2)cc1 | 45.0 | 68.2* | -2.1 | 49.7 | 6.5 | -0.6 | 53.8* | 46.8 | 84.9* | 57.0* | 66.4*
CC(C)Cc1cc(C(=O)Nc2cccnc2)no1 | 52.3* | 47.6 | -1.1 | 31.5 | 6.2 | 3.7 | 45.3 | 42.6 | 76.4* | 79.1* | 54.6*
COc1ccc(-c2cc(=O)c3cc(F)ccc3[nH]2)cc1 | 6.1 | -1.2 | 0.9 | -4.0 | -352.7 | -1.7 | . | . | . | . | .
O=C(O)COn1c(-c2ccccc2)nc2ccc([N+](=O)[O-])cc21 | 88.1* | 82.1* | 8.6 | 70.2* | 4.0 | 4.5 | 1.3 | 0.5 | 33.3 | 52.9* | 55.8*
COc1ccc2cc(-c3ccn[nH]3)ccc2c1 | 59.2* | 65.8* | 6.0 | 45.4 | 4.3 | -0.4 | 31.7 | 53.0* | 83.6* | 45.3 | 64.0*
COc1ccc2nc(-c3ccccc3)[nH]c2c1 | 94.8* | 95.1* | -1.3 | 83.1* | -295.4 | 0.6 | 4.1 | 90.3* | 99.2* | 94.1* | 89.1*
CCOC(=O)C(C)On1c(-c2ccc(Cl)cc2)nc2ccc([N+](=O)[O-])cc21 (centres undefined) | 49.9 | 70.0* | 3.2 | 65.1* | -48.2 | -0.3 | -0.4 | -5.4 | 28.6 | 6.4 | 24.9
Cc1nc(N=Nc2ccc(O)cc2)n[nH]1 | 58.3* | 74.8* | 1.6 | 45.0 | 21.3 | 0.8 | 57.5* | 52.9* | 86.5* | 87.0* | 63.1*
CCc1nc2c(OCc3cccc(Cl)c3)cccn2c1N(C)C(=O)c1ccncc1 | . | . | . | . | 12.1 | -0.5 | . | . | . | . | .
Cc1ccc(/C=C/C(=O)c2ccccc2)cc1 | 40.0 | 78.5* | -2.4 | 26.4 | 16.7 | -0.4 | 51.0* | 59.9* | 63.6* | 3.6 | 65.1*
CCC(=O)Nc1nc2ccc(S(C)(=O)=O)cc2s1 | -6.0 | -16.3 | -0.4 | 2.9 | 12.8 | 0.2 | . | . | . | . | .
CC(=O)Cc1nsc(NC(=O)c2ccc(-c3ccccc3Cl)o2)n1 | 44.6 | 31.5 | 6.5 | 57.4* | -90.6 | 1.4 | 82.7* | 79.2* | 92.1* | 66.4* | 66.0*
COc1cc(CCC(=O)OCC(=O)NCCc2ccc(S(N)(=O)=O)cc2)cc(OC)c1OC | 3.0 | -1.9 | -13.7 | 9.1 | 6.9 | -0.6 | . | . | . | . | .
COc1cccc(/C=N/Nc2snc(SC)c2C#N)c1 | 0.3 | 36.8 | -14.8 | 5.4 | -204.9 | 5.8 | . | . | . | . | .
CC(C)NC(=O)C1(C)CSCC(=O)N1Cc1cccc(C(F)(F)F)c1 (centres undefined) | . | . | . | . | 10.4 | -2.6 | . | . | . | . | .
COc1ccccc1N1CCCSC1=Nc1ccccc1 | . | . | . | . | 15.0 | -2.0 | . | . | . | . | .
CN(C(=O)c1cccc(NC(=O)Cc2ccc(NC(=O)C3CCN(C(=O)C4CCC4)CC3)cc2)c1)C1CC1 | . | . | . | . | -5.9 | 2.7 | . | . | . | . | .
SMILES | SENP7 block | SENP6 inh | Apaf-1 inh | SENP8 block-1 | SENP8 block-2 | SENP1 inh | SENP8 confirm | SENP6 conf | SENP7 confirm | Casp3 select | SENP luc ctr
CC(C)C[C@@H](NC(=O)C1CCC(CNC(=O)[C@H](Cc2ccccc2)NC(=O)OC(C)(C)C)CC1)C(=O)O (some centres undefined) | -0.1 | 1.2 | 2.4 | 1.5 | 12.2 | 2.4 | . | . | . | . | .
CCOc1ccccc1NC(=O)C1CCCN(S(=O)(=O)c2ccc3c(c2)C(C)(C)C(=O)N3C)C1 (centres undefined) | -10.4 | -25.5 | 23.7 | -18.7 | 2.8 | 1.1 | . | . | . | . | .
Cc1ccnc(NC(=O)c2oc3ccccc3c2C)c1 | 85.3* | 81.0* | 12.0 | 72.1* | 9.0 | -0.2 | 52.0* | 84.8* | 80.8* | 58.0* | 43.8
CCc1cc2cc(C(=O)Nc3ccccc3F)sc2s1 | 92.1* | 50.0* | -1.4 | 33.6 | 8.4 | -0.3 | 16.2 | 58.1* | 97.8* | 80.3* | 5.4
O=C1NC[C@@H](CCCCN2C[C@H](Cc3ccc(O)cc3)N(CCc3ccccc3)C(=O)C2=O)N(Cc2ccccc2)C1=O | . | . | . | . | 11.6 | 1.7 | . | . | . | . | .
O=C(Nc1ccc2nccnc2c1)c1cnccn1 | -1.0 | -4.3 | 4.9 | -20.6 | -39.2 | 4.1 | . | . | . | . | .
O=C(/C=C/c1ccccc1Cl)Nc1ccccc1 | 98.5* | 97.4* | -3.4 | 96.1* | 22.2 | 0.5 | 7.6 | 99.2* | 102.7* | 94.4* | 95.1*
O=C(O)c1cccc(Nc2ncnc3sccc23)c1 | 86.4* | 91.1* | 0.1 | 79.5* | -19.2 | -29.5 | 91.8* | 90.6* | 100.3* | 63.6* | 88.3*
Cc1ccc2c(c1)sc(=NC(=O)C1CC1)n2C | 6.3 | 13.9 | -18.2 | -6.2 | -5.0 | 1.8 | . | . | . | . | .
CC1(C)Cc2c(sc3[nH]c(=O)n(CC(=O)NCC4CCCO4)c(=O)c23)CO1 (centres undefined) | 0.7 | -5.9 | 1.0 | -2.5 | -26.1 | -0.3 | . | . | . | . | .
COc1ccccc1C(=O)NNC(=O)c1ccccc1Br | 11.6 | -21.9 | -12.4 | 1.1 | 2.1 | 1.2 | . | . | . | . | .

Screening results as filed in PubChem.
